Data from ChEMBL document CHEMBL1250422 (Bioorg Med Chem, 2010).

How the values were obtained:
Galectin-3 = Galectin-3 (Homo sapiens, UniProt P17931); assay: Binding affinity to human galectin 3 at 20 degC by competitive fluorescence polarization assay
In short: (§1)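 Human galectin (galectin-3, or the N-terminal domain of galectin-8 or -9) run in a competitive fluorescence polarization assay at 20 °C. Kd values were derived from inhibition of the fluorescent probe binding.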

Galectin-7 = Galectin-7 (Homo sapiens, UniProt P47929); assay: Binding affinity to human galectin 7 at 4 degC by competitive fluorescence polarization assay
In short: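 Human galectin-7 was tested in a competitive fluorescence polarization assay at 4 °C because assay sensitivity is lower. Kd values were derived from inhibition of the fluorescent probe binding.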

Galectin-8 = target: T1, Galectin-8 (Homo sapiens, UniProt O00214); assay: Binding affinity to human galectin 8 N-terminal domain at 20 degC by competitive fluorescence polarization assay; in short: as §1
T1 sequence (O00214 whole entry): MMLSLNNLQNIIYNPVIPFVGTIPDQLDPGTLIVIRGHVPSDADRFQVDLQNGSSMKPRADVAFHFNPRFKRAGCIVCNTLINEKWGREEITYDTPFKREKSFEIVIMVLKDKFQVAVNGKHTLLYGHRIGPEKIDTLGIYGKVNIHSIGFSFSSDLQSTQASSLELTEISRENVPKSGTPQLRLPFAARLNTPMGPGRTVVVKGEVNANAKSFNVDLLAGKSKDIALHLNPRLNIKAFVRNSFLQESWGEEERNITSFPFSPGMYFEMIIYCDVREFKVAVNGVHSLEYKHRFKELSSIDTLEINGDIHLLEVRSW

Galectin-9 = Galectin-9 (Homo sapiens, UniProt O00182); assay: Binding affinity to human galectin 9 N-terminal domain at 20 degC by competitive fluorescence polarization assay; in short: as §1
Sequence of Galectin-9 (O00182 whole entry, the tested form may be a part): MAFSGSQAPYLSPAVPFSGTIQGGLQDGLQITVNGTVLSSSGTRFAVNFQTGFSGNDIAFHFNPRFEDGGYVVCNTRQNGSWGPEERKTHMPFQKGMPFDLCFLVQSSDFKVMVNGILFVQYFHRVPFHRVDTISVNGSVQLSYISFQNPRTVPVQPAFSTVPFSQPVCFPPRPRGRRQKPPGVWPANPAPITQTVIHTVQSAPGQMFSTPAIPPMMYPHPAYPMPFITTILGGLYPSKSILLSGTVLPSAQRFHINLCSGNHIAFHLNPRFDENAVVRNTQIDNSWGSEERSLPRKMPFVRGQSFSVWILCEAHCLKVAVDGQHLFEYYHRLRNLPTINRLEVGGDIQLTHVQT

Sequence of Galectin-3 (P17931 whole entry, the tested form may be a part): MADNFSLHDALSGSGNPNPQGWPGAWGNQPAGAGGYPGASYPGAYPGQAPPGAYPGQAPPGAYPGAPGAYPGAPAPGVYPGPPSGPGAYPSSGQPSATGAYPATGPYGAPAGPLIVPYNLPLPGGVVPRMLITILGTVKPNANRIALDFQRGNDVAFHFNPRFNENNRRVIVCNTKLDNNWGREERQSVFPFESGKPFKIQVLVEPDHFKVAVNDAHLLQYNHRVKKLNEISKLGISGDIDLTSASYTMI
Sequence of Galectin-7 (P47929 whole entry): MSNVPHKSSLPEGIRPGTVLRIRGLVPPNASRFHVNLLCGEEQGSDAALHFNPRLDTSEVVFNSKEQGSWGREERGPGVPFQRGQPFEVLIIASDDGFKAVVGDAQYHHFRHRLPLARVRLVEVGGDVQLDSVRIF

Kd (Galectin-3) [µM] | Kd (Galectin-7) [µM] | Kd (Galectin-8) [µM] | Kd (Galectin-9) [µM] | SMILES
0.065 | 3.4 | 66 | 0.74 | C=CCNC(=O)c1cn([C@H]2[C@@H](O)[C@@H](CO)O[C@@H](S[C@@H]3O[C@H](CO)[C@H](O)[C@H](n4cc(C(=O)NCC=C)nn4)[C@H]3O)[C@@H]2O)nn1
> 2000 | 2700 | > 5000 | > 5000 | CS[C@@H]1O[C@H](CO)[C@H](O)[C@H](n2nnc(C(N)=O)c2N)[C@H]1O
0.05 | 2.8 | 100 | 1.8 | COc1cc(OC)cc(C(=O)N[C@@H]2[C@@H](O)[C@@H](S[C@@H]3O[C@H](CO)[C@H](O)[C@H](NC(=O)c4cc(OC)cc(OC)c4)[C@H]3O)O[C@H](CO)[C@@H]2O)c1
0.15 | 2 | 20 | 1.1 | O=C(NCCc1ccccc1)c1cn([C@H]2[C@@H](O)[C@@H](CO)O[C@@H](S[C@@H]3O[C@H](CO)[C@H](O)[C@H](n4cc(C(=O)NCCc5ccccc5)nn4)[C@H]3O)[C@@H]2O)nn1
> 5000 | 2400 | > 5000 | > 5000 | CS[C@@H]1O[C@H](CO)[C@H](O)[C@H](n2ccnn2)[C@H]1O
> 5000 | 2200 | > 5000 | > 5000 | CCCc1cn([C@H]2[C@@H](O)[C@@H](CO)O[C@@H](SC)[C@@H]2O)nn1
> 5000 | 2500 | > 5000 | > 5000 | CS[C@@H]1O[C@H](CO)[C@H](O)[C@H](n2cc(CO)nn2)[C@H]1O
1.5 | 74 | > 2000 | 12 | CO[C@@H]1O[C@H](CO)[C@@H](O[C@@H]2O[C@H](CO)[C@H](O)[C@H](n3cc(C(=O)NCc4ccccc4)nn3)[C@H]2O)[C@H](O)[C@H]1NC(C)=O
0.66 | 83 | > 2000 | 13 | CO[C@@H]1O[C@H](CO)[C@@H](O[C@@H]2O[C@H](CO)[C@H](O)[C@H](n3cc(C(=O)Nc4cccc5ccccc45)nn3)[C@H]2O)[C@H](O)[C@H]1NC(C)=O
0.029 | 5.4 | 58 | 1.1 | CCCCNC(=O)c1cn([C@H]2[C@@H](O)[C@@H](CO)O[C@@H](S[C@@H]3O[C@H](CO)[C@H](O)[C@H](n4cc(C(=O)NCCCC)nn4)[C@H]3O)[C@@H]2O)nn1
0.39 | 8.3 | 47 | 0.53 | O=C(NCc1ccccc1)c1cn([C@H]2[C@@H](O)[C@@H](CO)O[C@@H](S[C@@H]3O[C@H](CO)[C@H](O)[C@H](n4cc(C(=O)NCc5ccccc5)nn4)[C@H]3O)[C@@H]2O)nn1
0.12 | 5 | 58 | 2.1 | CC(O)CNC(=O)c1cn([C@H]2[C@@H](O)[C@@H](CO)O[C@@H](S[C@@H]3O[C@H](CO)[C@H](O)[C@H](n4cc(C(=O)NCC(C)O)nn4)[C@H]3O)[C@@H]2O)nn1 (some centres undefined)
0.25 | 4.7 | 90 | 2.3 | COCCNC(=O)c1cn([C@H]2[C@@H](O)[C@@H](CO)O[C@@H](S[C@@H]3O[C@H](CO)[C@H](O)[C@H](n4cc(C(=O)NCCOC)nn4)[C@H]3O)[C@@H]2O)nn1
 | 130 | > 2000 | 73 | CNC(=O)c1cn([C@H]2[C@@H](O)[C@@H](CO)O[C@@H](O[C@H]3[C@H](O)[C@@H](NC(C)=O)[C@H](OC)O[C@@H]3CO)[C@@H]2O)nn1
0.12 | 8 | 81 | 0.91 | CNC(=O)c1cn([C@H]2[C@@H](O)[C@@H](CO)O[C@@H](S[C@@H]3O[C@H](CO)[C@H](O)[C@H](n4cc(C(=O)NC)nn4)[C@H]3O)[C@@H]2O)nn1
0.48 | > 100 | > 100 | > 100 | CO[C@@H]1O[C@H](CO)[C@@H](O[C@@H]2O[C@H](CO)[C@H](O)[C@H](NC(=O)c3ccc4ccccc4c3)[C@H]2O)[C@H](O)[C@H]1NC(C)=O
1300 | > 5000 | > 5000 | 430 | COC(=O)c1cn([C@H]2[C@@H](O)[C@@H](CO)O[C@@H](SC)[C@@H]2O)nn1

Kd (Galectin-3) [µM] | Kd (Galectin-7) [µM] | Kd (Galectin-8) [µM] | Kd (Galectin-9) [µM] | SMILES
1600 | > 5000 | > 5000 | 1000 | CS[C@@H]1O[C@H](CO)[C@H](O)[C@H](n2cc(C3(O)CCCCC3)nn2)[C@H]1O
150 | 1700 | > 5000 | 1300 | CS[C@@H]1O[C@H](CO)[C@H](O)[C@H](n2cc(-c3ccccc3)nn2)[C@H]1O
130 | 2800 | > 5000 | 2100 | COc1cccc(-c2cn([C@H]3[C@@H](O)[C@@H](CO)O[C@@H](SC)[C@@H]3O)nn2)c1
260 | 2000 |  | > 5000 | COc1ccc(-c2cn([C@H]3[C@@H](O)[C@@H](CO)O[C@@H](SC)[C@@H]3O)nn2)cc1
200 | > 2000 | > 5000 | 1700 | CS[C@@H]1O[C@H](CO)[C@H](O)[C@H](n2cc(-c3ccccc3F)nn2)[C@H]1O
120 | 810 | > 5000 | 690 | CS[C@@H]1O[C@H](CO)[C@H](O)[C@H](n2cc(-c3cccc4ccccc34)nn2)[C@H]1O
1900 |  | 670 | 1600 | CS[C@@H]1O[C@H](CO)[C@H](O)[C@H](n2cc(-c3cccnc3)nn2)[C@H]1O
130 | 2000 |  | 330 | CS[C@@H]1O[C@H](CO)[C@H](O)[C@H](n2cc(S(=O)(=O)c3ccc(C)cc3)nn2)[C@H]1O
> 5000 |  |  | 1600 | CS[C@@H]1O[C@H](CO)[C@H](O)[C@H](n2nncc2S(=O)(=O)c2ccc(C)cc2)[C@H]1O
> 5000 | > 5000 |  | > 5000 | CNC(=O)c1nnn([C@H]2[C@@H](O)[C@@H](CO)O[C@@H](SC)[C@@H]2O)c1C(=O)NC
 |  | > 5000 | 1100 | CNC(=O)c1cn([C@H]2[C@@H](O)[C@@H](CO)O[C@@H](SC)[C@@H]2O)nn1
150 | 1100 | > 5000 | 640 | CCCCNC(=O)c1cn([C@H]2[C@@H](O)[C@@H](CO)O[C@@H](SC)[C@@H]2O)nn1
360 | 1500 | > 5000 | 1900 | CS[C@@H]1O[C@H](CO)[C@H](O)[C@H](n2cc(C(=O)NCCCO)nn2)[C@H]1O
520 | > 5000 | > 5000 | 470 | CS[C@@H]1O[C@H](CO)[C@H](O)[C@H](n2cc(C(=O)NCCN3CCOCC3)nn2)[C@H]1O
 | 2100 | > 5000 | 540 | CS[C@@H]1O[C@H](CO)[C@H](O)[C@H](n2cc(C(=O)NCc3ccccc3)nn2)[C@H]1O
59 | 5500 | 1000 | 490 | CO[C@@H]1O[C@H](CO)[C@@H](O[C@@H]2O[C@H](CO)[C@H](O)[C@H](O)[C@H]2O)[C@H](O)[C@H]1NC(C)=O

SMILES | Kd (Galectin-3) [µM] | Kd (Galectin-7) [µM] | Kd (Galectin-8) [µM] | Kd (Galectin-9) [µM]
CO[C@@H]1O[C@H](CO)[C@H](O)[C@H](O)[C@H]1O |  | 4800 |  | 3300
